The values below come from ChEMBL document CHEMBL3351267, “Curcuminoid derivatives enhance telomerase activity in an in vitro TRAP assay” (Bioorg Med Chem Lett, 2014).

Calls of active or inactive are those of the source. The calls are words filed in the database; no cut-off is given here. Where only a bound is given, the exact number is not on record here.

The target of test [1] is Telomerase reverse transcriptase (Homo sapiens) (UniProt O14746). The test can be described thus: Activation of human telomerase activity expressed in HEK293T cells at 20 to 60 uM incubated for 30 mins by modified TRAP assay. It is filed as cell-based. Conditions: HEK-293T. The method in brief: (§1)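 Telomerase came from crude lysate of HEK293T cells transfected with hTERT and hTR plasmids. MTS primer and compound were incubated in telomerase reaction buffer at 30 °C for 30 min, then removed by two phenol–chloroform extractions. Products were ethanol-precipitated, PCR-amplified with FAM-tagged primer, run on 8% non-denaturing acrylamide and phosphorimaged. Accumulated product intensity was averaged over three independent experiments.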

The target is the same in test [2]. The test can be described thus: Activation of human telomerase activity expressed in HEK293T cells at 60 uM incubated for 30 mins by modified TRAP assay. Particulars: HEK-293T. The class given is cell-based. The method in brief: as §1
For test [3] the target is unchanged. The test can be described thus: Activation of human telomerase activity expressed in HEK293T cells incubated for 30 mins by modified TRAP assay. The class given is cell-based. Conditions: HEK-293T. The method in brief:
as §1

The test system of a further test is Thermus aquaticus. The test can be described thus: Inhibition of Thermus aquaticus DNA polymerase at 5 uM.
Test [4] addresses Telomerase reverse transcriptase (Homo sapiens) (UniProt O14746). The test can be described thus: Activation of human telomerase activity expressed in HEK293T cells assessed as increase in telomer products intensity incubated for 30 mins by modified TRAP assay. The class given is cell-based. Particulars: HEK-293T. The method in brief:
as §1

Test [5] has the same target. The test can be described thus: Activation of human telomerase activity expressed in HEK293T cells incubated for 30 mins by modified TRAP assay and phosphorimage analysis. Conditions: HEK-293T. It is filed as cell-based. The method in brief:
as §1

Test [6] has the same target. The test can be described thus: Activation of human telomerase activity expressed in HEK293T cells at 60 uM incubated for 30 mins by modified TRAP assay and phosphorimage analysis. Conditions: HEK-293T. The class given is cell-based. The method in brief:
as §1

The target is the same in test [7]. The test can be described thus: Activation of human telomerase activity expressed in HEK293T cells assessed as increase in telomer products length at 40 uM by modified TRAP assay and phosphorimage analysis. It is filed as cell-based. Particulars: HEK-293T, TDE = time-dependent effect. The method in brief:
(§2)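 This was a time course at 40 µM compound, with the compound-free set run in parallel. The telomerase source was lysate of HEK293T cells transfected with hTERT/hTR. Reactions ran at 30 °C, and 100 µl was withdrawn at set times and heat-stopped at 95 °C for 10 min. Products were purified, PCR-amplified with FAM primer, and separated on 8% non-denaturing gel with phosphorimaging. Intensities came from three independent experiments.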

The target is the same in test [8]. The test can be described thus: Activation of human telomerase activity expressed in HEK293T cells assessed as increase in telomer products length incubated for 30 mins by modified TRAP assay. It is filed as cell-based. Particulars: HEK-293T. The method in brief: as §1
For test [9] the target is unchanged. The test can be described thus: Activation of human telomerase activity expressed in HEK293T cells assessed as increase in telomer products intensity at 40 uM by modified TRAP assay and phosphorimage analysis. Conditions: HEK-293T, TDE = time-dependent effect. The class given is cell-based. The method in brief:
as §2

Chain of Telomerase reverse transcriptase (Homo sapiens) (O14746 whole entry): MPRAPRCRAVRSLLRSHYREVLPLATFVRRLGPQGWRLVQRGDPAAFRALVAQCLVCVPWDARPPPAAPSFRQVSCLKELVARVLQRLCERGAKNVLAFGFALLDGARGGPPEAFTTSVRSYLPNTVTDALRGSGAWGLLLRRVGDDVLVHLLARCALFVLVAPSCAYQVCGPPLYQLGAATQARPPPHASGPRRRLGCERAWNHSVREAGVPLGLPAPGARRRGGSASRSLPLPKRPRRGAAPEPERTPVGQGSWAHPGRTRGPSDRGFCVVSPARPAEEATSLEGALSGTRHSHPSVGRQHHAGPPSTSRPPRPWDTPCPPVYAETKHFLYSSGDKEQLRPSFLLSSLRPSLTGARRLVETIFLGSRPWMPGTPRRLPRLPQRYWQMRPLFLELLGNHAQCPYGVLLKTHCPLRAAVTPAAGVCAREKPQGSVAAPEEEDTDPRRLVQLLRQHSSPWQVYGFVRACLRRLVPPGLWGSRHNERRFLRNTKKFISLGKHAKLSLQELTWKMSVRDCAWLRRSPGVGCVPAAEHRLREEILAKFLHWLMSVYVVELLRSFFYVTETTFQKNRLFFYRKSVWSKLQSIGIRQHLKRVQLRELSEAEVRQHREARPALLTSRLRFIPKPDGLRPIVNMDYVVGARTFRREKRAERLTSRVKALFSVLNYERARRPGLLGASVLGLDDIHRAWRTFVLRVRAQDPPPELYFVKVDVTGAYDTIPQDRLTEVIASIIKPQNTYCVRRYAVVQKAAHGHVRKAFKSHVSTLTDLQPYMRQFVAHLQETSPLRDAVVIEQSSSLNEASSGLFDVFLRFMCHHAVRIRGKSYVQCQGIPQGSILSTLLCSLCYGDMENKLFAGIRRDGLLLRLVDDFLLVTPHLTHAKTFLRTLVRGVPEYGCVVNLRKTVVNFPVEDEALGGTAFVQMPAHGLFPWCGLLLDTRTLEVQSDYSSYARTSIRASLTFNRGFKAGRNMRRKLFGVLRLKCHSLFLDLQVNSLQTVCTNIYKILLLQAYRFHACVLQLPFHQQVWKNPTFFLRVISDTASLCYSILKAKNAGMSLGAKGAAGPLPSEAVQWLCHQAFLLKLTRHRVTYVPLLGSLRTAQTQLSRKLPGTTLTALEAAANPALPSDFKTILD

On to `COc1cc(CC/C=C/C(=O)CCc2ccc(OCCCCC[n+]3ccccc3)c(OC)c2)ccc1OCCCCC[n+]1ccccc1`, for which the outcome in test [1] was inactive. `COc1cc(/C=C/C(=O)CC(=O)/C=C/c2ccc(O)cc2)ccc1OCCCCC[n+]1ccccc1` had a fold change (FC) in test [2] of 3. Turning to `O=C(/C=C/c1ccc(O)cc1)CC(=O)/C=C/c1ccc(O)cc1`, the result in test [3] was inactive. In turn, `COc1cc(/C=C/C(=O)CC(=O)/C=C/c2ccc(OCCCCC[n+]3ccccc3)c(OC)c2)ccc1O` returned a fold change (FC) in [2] of 3.

In the case of `COc1cc(/C=C/C(=O)CC(=O)/C=C/c2ccc(OCCCCC[n+]3ccccc3)cc2)ccc1O`, the fold change (FC) in [2] was determined as 3.

On to `COc1cc(/C=C/C(=O)CC(=O)/C=C/c2ccc(OCCCCC[n+]3ccccc3)c(OC)c2)ccc1OCCCCC[n+]1ccccc1`, for which the inhibition entry in the test on Thermus aquaticus is “Active”. Also, the Activity result was “Dose-dependent effect” in test [4]; “Dose-dependent effect” in test [5]; “Dose-dependent effect” in test [3]; “tde” in test [7]; “Dose-dependent effect” in test [8]; “tde” in test [9]. The fold change (FC) in [6] was under 5; in [2] it was 5.

In the case of `COc1cc(/C=C/C(=O)CC(=O)/C=C/c2ccc(OCCO)c(OC)c2)ccc1OCCO`, the result in [3] was inactive. As to `COc1cc(/C=C/c2cc(/C=C/c3ccc(OCCCCC[n+]4ccccc4)c(OC)c3)on2)ccc1OCCCCC[n+]1ccccc1`, the fold change (FC) in [2] was found to be 3.

As for `COc1cc(CCC(O)CC(O)CCc2ccc(O)c(OC)c2)ccc1O` (stereo not given), the result in test [3] was inactive. Still for that read-out and setting: the result for `COc1cc(/C=C/C(=O)CC(=O)/C=C/c2ccc(O)c(OC)c2)ccc1O` reads “inactive”. On the same count and under the same terms, the result for `COc1cc(CCC(=O)CC(=O)CCc2ccc(O)c(OC)c2)ccc1O` reads “inactive”. Still for that read-out and setting: the result for `COc1cc(/C=C/C(O)=C/C(=O)/C=C/c2ccc(O)cc2)ccc1O` reads “inactive”.
